≈ marks a conversion by molar mass, not a printed value.
Columns and labels:
Type in all cases: functional
Haemophilus influenzae [1] = test: Antibacterial activity against Haemophilus influenzae group IIc isolates with ftsI gene mutation by broth microdilution method
Method in brief: (§1)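 Clinical isolates were tested by broth microdilution in Haemophilus test medium following CLSI guidelines, with H. influenzae ATCC 49247 as the QC strain. β-Lactamase was detected by chromogenic nitrocefin test. ftsI was PCR-amplified and sequenced across nt 936–1640 (aa 327–540). Classes: BLNAS (no mechanism), BLNAR (ftsI substitutions), BLPAR (β-lactamase only), BLPACR (both). Agents tested were amoxicillin, amoxicillin-clavulanate (2:1), cefaclor, cefuroxime, cefotaxime and cefixime.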

Haemophilus influenzae [2] = test: Antibacterial activity against beta-lactamase nonproducing ampicillin susceptible Haemophilus influenzae isolate by broth microdilution method; method in brief: as §1
Haemophilus influenzae [3] = test: Antibacterial activity against beta-lactamase nonproducing ampicillin susceptible Haemophilus influenzae isolate assessed as percent susceptible isolates by broth microdilution method
Method in brief: (§2)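 Broth microdilution in Haemophilus test medium per CLSI guidelines on clinical isolates, with H. influenzae ATCC 49247 as quality-control strain; β-lactamase production detected by nitrocefin chromogenic cephalosporin test; isolates classed by β-lactamase status and ftsI (PBP 3) sequencing of amino acids 327 to 540. Agents tested: amoxicillin, amoxicillin-clavulanic acid (2:1), cefaclor, cefuroxime, cefotaxime, cefixime.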

Haemophilus influenzae [4] = test: Antibacterial activity against beta-lactamase nonproducing ampicillin resistant Haemophilus influenzae group IId isolates with acrR mutation by broth microdilution method
Haemophilus influenzae [5] = test: Antibacterial activity against beta-lactamase nonproducing ampicillin resistant Haemophilus influenzae group IIc isolates with acrR baseC insertion mutation by broth microdilution method
Haemophilus influenzae [6] = test: Antibacterial activity against beta-lactamase nonproducing ampicillin resistant Haemophilus influenzae group IIc isolates with acrR TTA>TGA mutation at 521 position by broth microdilution method
Haemophilus influenzae [7] = test: Antibacterial activity against Haemophilus influenzae group IIb isolates with ftsI gene mutation by broth microdilution method; method in brief: as §1
Haemophilus influenzae [8] = test: Antibacterial activity against beta-lactamase nonproducing ampicillin susceptible Haemophilus influenzae isolate assessed as percent resistant isolates by broth microdilution method; method in brief: as §1
Haemophilus influenzae [9] = test: Antibacterial activity against beta-lactamase nonproducing ampicillin resistant Haemophilus influenzae group IIc isolates with acrR base C insertion behind nucleotide 496 by broth microdilution method
Haemophilus influenzae [10] = test: (§3) Antibacterial activity against beta-lactamase nonproducing ampicillin resistant Haemophilus influenzae group IIa isolates with acrR aminoacid substitution mutation by broth microdilution method
Haemophilus influenzae [11] = test: Antibacterial activity against beta-lactamase nonproducing ampicillin resistant Haemophilus influenzae group IIc isolates with acrR mutation by broth microdilution method
Haemophilus influenzae [12] = test: Antibacterial activity against beta-lactamase nonproducing ampicillin resistant Haemophilus influenzae group IIc isolates with acrR base A insertion behind nucleotide 361 by broth microdilution method
Haemophilus influenzae [13] = test: Antibacterial activity against beta-lactamase nonproducing ampicillin resistant Haemophilus influenzae group IIb isolates with acrR mutation by broth microdilution method
Haemophilus influenzae [14] = test: Antibacterial activity against beta-lactamase producing amoxicillin-clavulanic acid-resistant Haemophilus influenzae isolate by broth microdilution method; method in brief: as §1
Haemophilus influenzae [15] = test: Antibacterial activity against Haemophilus influenzae group III-like isolates with ftsI gene mutation by broth microdilution method; method in brief: as §1
Haemophilus influenzae [16] = test: Antibacterial activity against beta-lactamase nonproducing ampicillin resistant Haemophilus influenzae group I isolates with acrR ATT deletion behind nucleotide 170 by broth microdilution method
Haemophilus influenzae [17] = test: Antibacterial activity against beta-lactamase positive ampicillin resistant Haemophilus influenzae isolate assessed as percent resistant isolates by broth microdilution method; method in brief: as §1
Haemophilus influenzae [18] = test: Antibacterial activity against beta-lactamase nonproducing ampicillin resistant Haemophilus influenzae isolate by broth microdilution method; method in brief: as §1
Haemophilus influenzae [19] = test: Antibacterial activity against Haemophilus influenzae group IIa isolates with ftsI gene mutation by broth microdilution method; method in brief: as §1
Haemophilus influenzae [20] = test: Antibacterial activity against Haemophilus influenzae group IId isolates with ftsI gene mutation by broth microdilution method; method in brief: as §1
Haemophilus influenzae [21] = test: Antibacterial activity against beta-lactamase nonproducing ampicillin resistant Haemophilus influenzae isolate assessed as percent resistant isolates by broth microdilution method; method in brief: as §1
Haemophilus influenzae [22] = test: Antibacterial activity against beta-lactamase producing amoxicillin-clavulanic acid-resistant Haemophilus influenzae isolate assessed as percent resistant isolates by broth microdilution method; method in brief: as §1
Haemophilus influenzae [23] = test: Antibacterial activity against beta-lactamase nonproducing ampicillin resistant Haemophilus influenzae isolate assessed as percent susceptible isolates by broth microdilution method; method in brief: as §1
Haemophilus influenzae [24] = test: Antibacterial activity against beta-lactamase positive ampicillin resistant Haemophilus influenzae isolate by broth microdilution method; method in brief: as §1
Haemophilus influenzae [25] = test: as §3; remark: listed apart in the source
Haemophilus influenzae [26] = test: Antibacterial activity against beta-lactamase nonproducing ampicillin resistant Haemophilus influenzae group IIc isolates with acrR TTA>TGA mutation at 425 position by broth microdilution method
Haemophilus influenzae [27] = test: Antibacterial activity against beta-lactamase nonproducing ampicillin resistant Haemophilus influenzae group IIb isolates with acrR aminoacid substitution mutation by broth microdilution method
Haemophilus influenzae [28] = test: Antibacterial activity against beta-lactamase nonproducing ampicillin resistant Haemophilus influenzae group IIc isolates with acrR aminoacid substitution mutation by broth microdilution method
Haemophilus influenzae [29] = test: Antibacterial activity against beta-lactamase producing amoxicillin-clavulanic acid-resistant Haemophilus influenzae isolate assessed as percent susceptible isolates by broth microdilution method; method in brief: as §2
Haemophilus influenzae [30] = test: Antibacterial activity against Haemophilus influenzae group I isolates with ftsI gene mutation by broth microdilution method; method in brief: as §1
Haemophilus influenzae [31] = test: Antibacterial activity against beta-lactamase positive ampicillin resistant Haemophilus influenzae isolate assessed as percent susceptible isolates by broth microdilution method; method in brief: as §1

## CC1(C)S[C@@H]2[C@H](NC(=O)[C@H](N)c3ccccc3)C(=O)N2[C@H]1C(=O)O [AMPICILLIN]
Haemophilus influenzae [1]
  MIC50: 2 µg/mL (≈ 5.72 µM)
  MIC90: 2 µg/mL (≈ 5.72 µM)
Haemophilus influenzae [2]
  MIC: ≤ 0.25 µg/mL
  MIC50: ≤ 0.25 µg/mL
  MIC90: 0.5 µg/mL (≈ 1.43 µM)
Haemophilus influenzae [3]
  Activity: 98.4%
Haemophilus influenzae [4]
  MIC: 1 µg/mL (≈ 2.86 µM)
Haemophilus influenzae [5]
  MIC: 2 µg/mL (≈ 5.72 µM)
Haemophilus influenzae [6]
  MIC: 2 µg/mL (≈ 5.72 µM)
Haemophilus influenzae [7]
  MIC50: 1 µg/mL (≈ 2.86 µM)
  MIC90: 2 µg/mL (≈ 5.72 µM)
Haemophilus influenzae [8]
  Activity: 1.6%
Haemophilus influenzae [9]
  MIC: 0.5 µg/mL (≈ 1.43 µM)
Haemophilus influenzae [10]
  MIC: 1 µg/mL (≈ 2.86 µM)
Haemophilus influenzae [11]
  MIC: 1 µg/mL (≈ 2.86 µM)
Haemophilus influenzae [12]
  MIC: 1 µg/mL (≈ 2.86 µM)
Haemophilus influenzae [13]
  MIC: 1 µg/mL (≈ 2.86 µM)
Haemophilus influenzae [14]
  MIC50: ≥ 32 µg/mL
  MIC90: ≥ 32 µg/mL
Haemophilus influenzae [15]
  MIC50: 1 µg/mL (≈ 2.86 µM)
  MIC90: 2 µg/mL (≈ 5.72 µM)
Haemophilus influenzae [16]
  MIC: 2 µg/mL (≈ 5.72 µM)
Haemophilus influenzae [17]
  Activity: 100%
Haemophilus influenzae [18]
  MIC50: 1 µg/mL (≈ 2.86 µM)
  MIC90: 2 µg/mL (≈ 5.72 µM)
Haemophilus influenzae [19]
  MIC50: 2 µg/mL (≈ 5.72 µM)
  MIC90: 4 µg/mL (≈ 11.4 µM)
Haemophilus influenzae [20]
  MIC: 0.5 µg/mL (≈ 1.43 µM)
  MIC50: 0.5 µg/mL (≈ 1.43 µM)
  MIC90: 2 µg/mL (≈ 5.72 µM)
Haemophilus influenzae [21]
  Activity: 50.8%
Haemophilus influenzae [22]
  Activity: 100%
Haemophilus influenzae [23]
  Activity: 49.2%
Haemophilus influenzae [24]
  MIC50: 8 µg/mL (≈ 22.9 µM)
Haemophilus influenzae [25]
  MIC: 4 µg/mL (≈ 11.4 µM)
Haemophilus influenzae [26]
  MIC: 0.5 µg/mL (≈ 1.43 µM)
Haemophilus influenzae [27]
  MIC: 2 µg/mL (≈ 5.72 µM)
Haemophilus influenzae [28]
  MIC: 2 µg/mL (≈ 5.72 µM)
Haemophilus influenzae [29]
  Activity: 0%
Haemophilus influenzae [30]
  MIC: 0.5 µg/mL (≈ 1.43 µM)
  MIC50: 0.5 µg/mL (≈ 1.43 µM)
  MIC90: 2 µg/mL (≈ 5.72 µM)

## N[C@@H](C(=O)N[C@@H]1C(=O)N2C(C(=O)O)=C(Cl)CS[C@H]12)c1ccccc1 [CEFACLOR ANHYDROUS]
Haemophilus influenzae [1]
  MIC50: 8 µg/mL (≈ 21.8 µM)
Haemophilus influenzae [2]
  MIC50: 2 µg/mL (≈ 5.44 µM)
  MIC90: 4 µg/mL (≈ 10.9 µM)
Haemophilus influenzae [3]
  Activity: 100%
Haemophilus influenzae [7]
  MIC50: 4 µg/mL (≈ 10.9 µM)
Haemophilus influenzae [8]
  Activity: 0%
Haemophilus influenzae [31]
  Activity: 91.1%
Haemophilus influenzae [14]
  MIC50: 4 µg/mL
  MIC90: ≥ 16 µg/mL
Haemophilus influenzae [15]
  MIC50: 4 µg/mL (≈ 10.9 µM)
Haemophilus influenzae [17]
  Activity: 8.9%
Haemophilus influenzae [18]
  MIC50: 4 µg/mL (≈ 10.9 µM)
Haemophilus influenzae [19]
  MIC50: 8 µg/mL (≈ 21.8 µM)
Haemophilus influenzae [20]
  MIC50: 2 µg/mL (≈ 5.44 µM)
  MIC90: 8 µg/mL (≈ 21.8 µM)
Haemophilus influenzae [21]
  Activity: 12.1%
Haemophilus influenzae [22]
  Activity: 24.3%
Haemophilus influenzae [23]
  Activity: 87.9%
Haemophilus influenzae [24]
  MIC50: 4 µg/mL (≈ 10.9 µM)
  MIC90: 8 µg/mL (≈ 21.8 µM)
Haemophilus influenzae [29]
  Activity: 75.7%
Haemophilus influenzae [30]
  MIC: 2 µg/mL (≈ 5.44 µM)
  MIC50: 2 µg/mL (≈ 5.44 µM)
  MIC90: 8 µg/mL (≈ 21.8 µM)

From ChEMBL document CHEMBL1150802, “Ampicillin-resistant non-beta-lactamase-producing Haemophilus influenzae in Spain: recent emergence of clonal isolates with increased resistance to cefotaxime and cefixime” (2007)
